High-throughput results as filed in PubChem.
A selection: hits, their analogues and other compounds. The true share with any hit is near 2.2%.
Calb biofilm kill – mixture kills Candida albicans biofilm cells. C. albicans biofilm persisters + clotrimazole, fluorescence viability; primary screen in compound mixtures of four per well. inhibition, % at 7.6 µM. 0.02% of 120,000 active. AID 1242;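 active = inhibition above 30.3% in the primary screen of four-compound pools, then above 30% when the compound was retested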;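 also: compounds exposed to preformed 24 h biofilms for 48 h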
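Test system: C. albicans biofilms. Buffer or medium: RPMI/MOPS medium, pH 7.0. Timing: 48 h compound exposure at 37 °C. Technique: Alamar Blue fluorescence. Evaluation: percent inhibition of biofilm viability.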
eIF4E 4G PPI – inhibitors of eIF4E and eIF4G interaction in translation initiation; P63073+Q04637; TR-FRET eIF4E-eIF4GI(517-606) binding, 2 h; inhibition, % at 21.7 µM; 0.37% of 220,000 active; AID 782;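 active = inhibition above about 30%, limit read from the data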
PERK inhibitor – inhibitors of human PERK kinase; Q9NZJ5; CHO PERK-DD fusion, SEAP luminescence translation reporter; inhibition, % at 5.6 µM; 0.17% of 220,000 active; AID 1416;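 active = inhibition above the mean inhibition of all tested compounds plus 3 SD, set separately per screening campaign, cut at about 2.9% in these data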;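 also: PERK kinase domain activated by AP20187 dimerizer at 100 nM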
14-3-3 Bad inh – disrupts binding of bovine 14-3-3 zeta to phospho-Bad peptide. P63103. TR-FRET 14-3-3zeta/Dy647-pBad peptide displacement, 1 h. inhibition, % at 21.7 µM. 0.71% of 220,000 active. AID 781;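 active = inhibition above about 70%, limit read from the data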
p97 ATPase inh – blocks human p97 ATPase activity; P55072; inhibition, % at 8 µM; 0.42% of 220,000 active; recombinant p97 ATPase, Kinase-Glo ATP luminescence, 3 h; in the data active = inhibition above about 15%
Hck Nef HTS – inhibitors of human Hck kinase activated by Nef; 0.68% of 220,000 active; AID 463187; Recombinant Hck-YEEI plus Nef, Z-Lyte FRET kinase assay; inhibition, % at 20 µM;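 active = Hck-Nef kinase inhibition above about 50%, limit read from the data; inactive = inhibition below that limit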
Hck-Nef confirm – Hck-Nef kinase inhibition, confirmation | shares compounds with Hck Nef HTS | AID 463188 | calls only at 10 µM | 28% of 1,300 active | Recombinant Hck-YEEI:Nef, Z-Lyte FRET kinase assay;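 active = average inhibition of at least 50%, with Z-scores no higher than 3 in both the phospho-tyrosine peptide and fluorescence counterscreens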
Large screens that a line does not name were inactive (follow-up assays come after a bar, where shown); [ ] = another dose, or the depositor's remark.

c1csc(-c2nn3c(Cn4nnc5ccccc54)nnc3s2)c1	none (no result: Calb biofilm kill)
COc1ccc(-n2c(SCC(=O)Nc3sc4c(c3C#N)CCCC4)nnc2-c2ccccc2OC)cc1	none
Cc1cc(C(C)C)n2c(nc3ccccc32)c1C#N	none
O=c1cc(-c2ccccc2Cl)oc2cc(O)cc(O)c12	none
Oc1ccccc1Nc1ncnc2c1oc1ccccc12	14-3-3 Bad inh 73 (no result: Calb biofilm kill)
COC(=O)c1c(NC(=O)COC(=O)[C@@H](NS(=O)(=O)c2cccc(Cl)c2)C(C)C)sc2c1CCC2	none
CCNCC(O)COCC(O)CNCC (stereo not drawn)	eIF4E 4G PPI 46 (no result: Calb biofilm kill)
O=S(=O)(c1ccccc1)N1N=C(c2cccs2)CC1c1ccc(F)cc1 (stereo not drawn)	none (no result: Calb biofilm kill)
OCCC1CN(Cc2ccon2)CCN1Cc1ccc(F)c(F)c1 (stereo not drawn)	none
CCOc1cc(/C=C(/C#N)c2ccc(F)cc2)ccc1OCc1ccc(C(=O)O)o1	none (no result: Calb biofilm kill)
CC1CC(C)CN(c2ccc([N+](=O)[O-])nc2)C1 (stereo not drawn)	none
COC(=O)c1ccc2c(=O)n(C3CCCCC3)c(SCC#N)nc2c1	14-3-3 Bad inh 74 (no result: Calb biofilm kill)
CCOC(=O)N1CCN(Cc2ccc(F)cc2F)CC1	14-3-3 Bad inh 90.9 (no result: Calb biofilm kill)
CCOC(=O)C1CCCN(Cc2ccccc2C)C1 (stereo not drawn)	14-3-3 Bad inh 76 (no result: Calb biofilm kill)
O=C(/C=C/c1ccc(Br)o1)Nc1nnc(C2CC2)s1	Hck Nef HTS 57 | Hck-Nef confirm active
O=C(Cn1c2ccc(F)cc2c2nc3n(c(=O)c21)CCS3)Nc1ccc(Cl)cc1F	Hck Nef HTS 61 | Hck-Nef confirm inactive
COc1ccc(NC(=O)c2cc3c(=O)n(C)c4ccccc4c3n2C)cc1Cl	Hck Nef HTS 61.2 | Hck-Nef confirm inactive
CCN(CC)CCNC(=O)CCn1c(=S)[nH]c2cc3c(cc2c1=O)OCO3	none (no result: Calb biofilm kill)
O=c1c(Cc2ccc(F)cc2)c(O)ccn1CCCn1ccnc1	none
Cc1cc2oc(=O)cc(Cn3ncc(Cl)c(Cl)c3=O)c2cc1Cl	none
O=C1c2cccc3cc([N+](=O)[O-])cc(c23)C(=O)N1/N=C/c1ccc(O)cc1O	14-3-3 Bad inh 97, Hck Nef HTS 55 | Hck-Nef confirm active
O=C(Nc1nc2ccc(S(=O)(=O)N3CCCC3)cc2s1)c1ccccn1	Hck Nef HTS 56.9 | Hck-Nef confirm inactive
COC(=O)c1sc2ncccc2c1OCc1cccc(Cl)c1	none (no result: Calb biofilm kill)
CNC(=O)c1nnsc1S(=O)(=O)c1ccc(Cl)cc1	none
COC(=O)c1sc(N)c(C(=O)OC)c1COC(=O)[C@@H](NS(=O)(=O)c1cccc(Cl)c1)C(C)C	Hck Nef HTS 79.3 | Hck-Nef confirm active
O=c1cc(-c2ccccc2)nc2cc(-c3ccco3)[nH]n12	none
O=C1c2cccc3cc([N+](=O)[O-])cc(c23)C(=O)N1CCN1CCCC1	none
CCOc1ccc2c(C)cc(=O)oc2c1OCC	none (no result: Calb biofilm kill)
O=C1CSC(=S)N1/N=C/c1ccc(O)c(O)c1O	eIF4E 4G PPI 84, 14-3-3 Bad inh 96, Hck Nef HTS 79 | Hck-Nef confirm active
O=C(Nc1c[nH]c(=O)[nH]c1=O)c1ccc2c(c1)C(=O)N(c1cccc([N+](=O)[O-])c1)C2=O	Hck Nef HTS 93.6 | Hck-Nef confirm active
O=C(N/N=C/c1ccc([N+](=O)[O-])o1)c1ccc(NS(=O)(=O)c2cccs2)cc1	Hck Nef HTS 55 | Hck-Nef confirm inactive
CC(=O)N1CCN(c2c(F)c(F)c(C(F)(F)F)c(F)c2F)CC1	Calb biofilm kill 62
Cc1ccc([N+](=O)[O-])cc1N=C(c1ccc([N+](=O)[O-])cc1)N1CCOCC1	none
COc1ccc(NC(=O)c2cc3c(=O)n(C)c4ccccc4c3n2C)cc1OC	none (no result: Calb biofilm kill)
Cc1ccc(Cl)c(OCCCCN(C)Cc2ccccc2)c1	14-3-3 Bad inh 77 (no result: Calb biofilm kill)
O=C(CN1CCCCC1)Nc1ccc(F)c(Cl)c1	none (no result: Calb biofilm kill)
Cc1nc(NC(=O)c2ccc(Cl)cc2)sc1-c1csc(Nc2cccc(F)c2)n1	14-3-3 Bad inh 73 (no result: Calb biofilm kill)
COc1ccc(C(=O)Nc2cccc(/C=C/c3nc4ccccc4c(=O)[nH]3)c2)cc1	Hck Nef HTS 56.1 | Hck-Nef confirm inactive
COc1ccc(/C=C(/NC(=O)c2cccc([N+](=O)[O-])c2)C(=O)O)cc1	none
COCCCn1c(=NC(=O)c2ccccc2)c(C#N)cc2c(=O)n3cccc(C)c3nc21	Hck Nef HTS 81.5 | Hck-Nef confirm inactive
CN1CCN(NC(=O)CN2C(=O)S/C(=C\c3c(Cl)cccc3Cl)C2=O)CC1	none
CCOc1ccc(/C=C2\SC(=O)N(c3ccc(O)cc3)C2=O)cc1OC	none
CC(OCC(O)CNCC1COc2ccccc2O1)c1ccc(Cl)cc1 (stereo not drawn)	none
Cc1ccc(CN2C(=O)N/C(=C\c3ccc(-c4ccc(C(=O)O)cc4C)o3)C2=O)cc1	Hck Nef HTS 60 | Hck-Nef confirm inactive
Cn1c(=O)c(C(=O)CN2CCCCCC2)c(N)n(Cc2ccccc2)c1=O	none
O=c1cc(-c2ccc(F)cc2)[nH][nH]1	none
O=C(Nc1sc2c(c1C(=O)c1ccccc1)CCCC2)c1cccnc1	none
O=C(Nc1ccc(-n2nncc2-c2ccco2)cc1)c1cc2ccccc2oc1=O	14-3-3 Bad inh 79[fluorescence artefact?], Hck Nef HTS 51 (no result: Calb biofilm kill) | Hck-Nef confirm active
COc1ccc(N2CCN(C(=O)CSc3nc4[nH]ncc4c(=O)n3-c3cccc4ccccc34)CC2)cc1	none
CC(=O)Oc1cc2oc(=O)cc(C)c2cc1Cl	Hck Nef HTS active
C/C(=N/NC(=O)C1COc2ccccc2O1)c1ccc(Br)s1 (stereo not drawn)	eIF4E 4G PPI 98
CCCc1cc(-n2ccnc2)n2c(nc3ccccc32)c1C#N	none (no result: Calb biofilm kill)
COc1cccc(C(=O)Nc2sc3c(c2C#N)CCN(C(C)=O)C3)c1	none
CCCN1C(=O)c2cc(C(=O)O)ccc2C1O (stereo not drawn)	14-3-3 Bad inh 83 (no result: Calb biofilm kill)
COc1cccc(/C=N/Nc2ncnc3c2[nH]c2ccc(C)cc23)c1OC	14-3-3 Bad inh 88, Hck Nef HTS 66 | Hck-Nef confirm inactive
N#C/C(=C\c1ccc(-c2ccccc2[N+](=O)[O-])o1)C(=O)Nc1nc(-c2cccs2)cs1	none
Cc1ccc(O)c(C(=O)c2cnn(C(=O)Cc3csc(C)n3)c2)c1	Hck Nef HTS 74 (no result: Calb biofilm kill) | Hck-Nef confirm active
CC(C)c1cc(NCC2CCCO2)n2c(nc3ccccc32)c1C#N (stereo not drawn)	Hck Nef HTS 108 (not shown: Calb biofilm kill)
O=C(O)CC1S/C(=N/N=C/c2ccc(-c3ccc(Cl)c([N+](=O)[O-])c3)o2)NC1=O (stereo not drawn)	Hck Nef HTS 119 | Hck-Nef confirm inactive
